We go through 9 compounds from ChEMBL document CHEMBL1156112, “Discovery of 3-(1H-indol-3-yl)-4-[2-(4-methylpiperazin-1-yl)quinazolin-4-yl]pyrrole-2,5-dione (AEB071), a potent and selective inhibitor of protein kinase C isotypes” (J Med Chem, 2009).

Series [1] concerns the target Protein kinase C alpha type (Homo sapiens, UniProt P17252). In words: Inhibition of PKCalpha by SPA.
In series [2] the target is Protein kinase C beta type (Homo sapiens, UniProt P05771). In words: Inhibition of PKCbeta1 by SPA.
Series [3] addresses Protein kinase C delta type (Homo sapiens, UniProt Q05655). In words: Inhibition of PKCdelta by SPA.
Series [4] has as its target T1, Protein kinase C epsilon type (Homo sapiens, UniProt Q02156).
T1 sequence (Q02156 whole entry): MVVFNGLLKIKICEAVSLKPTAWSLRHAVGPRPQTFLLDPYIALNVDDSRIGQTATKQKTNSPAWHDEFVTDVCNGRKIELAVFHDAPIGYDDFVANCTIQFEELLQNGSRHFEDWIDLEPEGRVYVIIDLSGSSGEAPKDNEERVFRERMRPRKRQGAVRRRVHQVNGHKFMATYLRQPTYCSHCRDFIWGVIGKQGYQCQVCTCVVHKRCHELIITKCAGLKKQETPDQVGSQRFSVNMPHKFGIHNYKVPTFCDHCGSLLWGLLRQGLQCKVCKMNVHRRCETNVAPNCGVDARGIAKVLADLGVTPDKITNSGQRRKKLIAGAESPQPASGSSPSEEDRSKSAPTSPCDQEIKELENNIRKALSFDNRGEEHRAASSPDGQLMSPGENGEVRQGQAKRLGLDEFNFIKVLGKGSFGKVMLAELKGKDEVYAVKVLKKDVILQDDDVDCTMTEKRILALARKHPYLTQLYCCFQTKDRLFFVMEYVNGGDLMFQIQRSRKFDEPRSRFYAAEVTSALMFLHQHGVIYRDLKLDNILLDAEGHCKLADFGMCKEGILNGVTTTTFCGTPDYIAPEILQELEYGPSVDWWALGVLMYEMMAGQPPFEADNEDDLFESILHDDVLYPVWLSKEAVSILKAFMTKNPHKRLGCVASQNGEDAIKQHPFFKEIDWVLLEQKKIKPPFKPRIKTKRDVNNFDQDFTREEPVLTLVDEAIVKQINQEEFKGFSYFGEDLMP
Put plainly: Inhibition of PKCepsilon by SPA.

Series [5] concerns the target Protein kinase C eta type (Homo sapiens, UniProt P24723). In words: Inhibition of PKCeta by SPA.
The target of series [6] is Protein kinase C theta type (Homo sapiens, UniProt Q04759). Put plainly: Inhibition of PKCtheta by SPA.
Another series can be described thus: cells. Conditions: Homo sapiens, Jurkat.
Series [7] is described as follows: AUC (0 to infinity) in Lewis rat at 5 mg/kg, iv. The series is classed as ADME, organism-based. More on the design: time infinity, dose 5 mg/kg, route intravenous. As to conditions: plasma. The gist of the method: (§1)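 Rats dosed either 5 mg/kg iv in 75% saline (0.9%)-25% PEG400 or 20 mg/kg po in 75% water-25% PEG400. OFA or Lewis rats were used depending on the compound. Values are averages of three animals. AUC is extrapolated to infinity. Oral bioavailability (F) comes from the po and iv exposures.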

A short description of series [8]: Elimination half life in Lewis rat at 5 mg/kg, iv. More on the design: dose 5 mg/kg, route intravenous. Conditions: in vivo, read-out: beta t1/2 (converted). The series is classed as ADME, organism-based. The gist of the method: as §1
Series [9] in a line: Clearance in Lewis rat at 5 mg/kg, iv. As to conditions: in vivo. The series is classed as ADME, organism-based. More on the design: dose 5 mg/kg, route intravenous. The gist of the method: as §1
Series [10] is described as follows: Volume of distribution at steady state in Lewis rat at 5 mg/kg, iv. The series is classed as ADME, organism-based. Details: dose 5 mg/kg, route intravenous. Conditions: in vivo, read-out: Vdss. Summed up: as §1
Series [11] can be described thus: Tmax in Lewis rat at 20 mg/kg, po. The series is classed as ADME, organism-based. Details: dose 20 mg/kg, route oral. Conditions: in vivo. The gist of the method:
as §1

The nature of series [12]: Cmax in Lewis rat at 20 mg/kg, po. The series is classed as ADME, organism-based. More on the design: dose 20 mg/kg, route oral. As to conditions: in vivo. Summed up:
as §1

Series [13] can be described thus: AUC (0 to infinity) in Lewis rat at 20 mg/kg, po. The series is classed as ADME, organism-based. More on the design: time infinity, dose 20 mg/kg, route oral. Conditions: plasma. Summed up:
as §1

Series [14] in a line: Oral bioavailability in Lewis rat at 20 mg/kg, po. The series is classed as ADME, organism-based. Conditions: in vivo. The gist of the method:
as §1

Series [15] in a line: AUC (0 to infinity) in OFA rat at 5 mg/kg, iv. Details: time infinity, dose 5 mg/kg, route intravenous. As to conditions: plasma. The series is classed as ADME, organism-based. Summed up: as §1
Series [16] can be described thus: Elimination half life in OFA rat at 5 mg/kg, iv. Conditions: in vivo, read-out: beta t1/2 (converted). More on the design: dose 5 mg/kg, route intravenous. The series is classed as ADME, organism-based. Summed up: as §1
Series [17] can be described thus: Clearance in OFA rat at 5 mg/kg, iv. Conditions: in vivo. More on the design: dose 5 mg/kg, route intravenous. The series is classed as ADME, organism-based. The gist of the method: as §1
Series [18] can be described thus: Volume of distribution at steady state in OFA rat at 5 mg/kg, iv. As to conditions: in vivo, read-out: Vdss. The series is classed as ADME, organism-based. Details: dose 5 mg/kg, route intravenous. Summed up: as §1
The nature of series [19]: Tmax in OFA rat at 20 mg/kg, po. Details: dose 20 mg/kg, route oral. Conditions: in vivo. The series is classed as ADME, organism-based. The gist of the method:
as §1

Series [20] is described as follows: Cmax in OFA rat at 20 mg/kg, po. The series is classed as ADME, organism-based. More on the design: dose 20 mg/kg, route oral. As to conditions: in vivo. The gist of the method: as §1
Series [21] is described as follows: AUC (0 to infinity) in OFA rat at 20 mg/kg, po. More on the design: dose 20 mg/kg, route oral, time infinity. As to conditions: plasma. The series is classed as ADME, organism-based. Summed up: as §1
The nature of series [22]: Oral bioavailability in OFA rat at 20 mg/kg, po. The series is classed as ADME, organism-based. As to conditions: in vivo. The gist of the method: as §1
Series [23] is described as follows: Dissociation constant, pKa of the compound. The series is classed as physicochemical.

Broadly, the IC50 is the concentration at which inhibition is half-maximal. A word on the AUC(0-inf): it is total exposure, with the tail of the curve extrapolated. What is called clearance is the rate of elimination divided by the concentration. By Tmax is commonly meant the time at which the peak concentration occurs. For orientation: Cmax means the peak of the concentration-time curve. By bioavailability is commonly meant dose-corrected exposure relative to a reference, in per cent. The term pKa denotes the pH at which an ionisable group is half protonated. A high value points to a weaker acid or stronger base.

Chain of Protein kinase C beta type (P05771 whole entry): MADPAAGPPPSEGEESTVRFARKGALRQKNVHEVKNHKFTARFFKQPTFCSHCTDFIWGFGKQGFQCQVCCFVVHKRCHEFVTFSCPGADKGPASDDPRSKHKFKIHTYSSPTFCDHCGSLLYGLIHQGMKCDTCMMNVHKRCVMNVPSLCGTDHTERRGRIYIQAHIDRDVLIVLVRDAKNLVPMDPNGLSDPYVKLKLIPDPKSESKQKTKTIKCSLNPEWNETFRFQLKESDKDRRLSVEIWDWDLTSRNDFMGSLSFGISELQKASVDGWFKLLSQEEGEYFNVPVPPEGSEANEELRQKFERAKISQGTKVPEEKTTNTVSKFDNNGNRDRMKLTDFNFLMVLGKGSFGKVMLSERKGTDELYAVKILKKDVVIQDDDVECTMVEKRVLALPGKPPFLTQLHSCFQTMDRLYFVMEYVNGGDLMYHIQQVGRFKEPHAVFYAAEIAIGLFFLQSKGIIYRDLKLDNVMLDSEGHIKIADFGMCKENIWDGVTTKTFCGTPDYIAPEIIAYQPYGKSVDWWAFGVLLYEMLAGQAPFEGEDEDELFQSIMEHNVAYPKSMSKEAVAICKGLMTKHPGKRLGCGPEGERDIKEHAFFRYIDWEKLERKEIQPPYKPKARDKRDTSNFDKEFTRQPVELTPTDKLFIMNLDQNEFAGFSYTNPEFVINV
Chain of Protein kinase C eta type (P24723 whole entry): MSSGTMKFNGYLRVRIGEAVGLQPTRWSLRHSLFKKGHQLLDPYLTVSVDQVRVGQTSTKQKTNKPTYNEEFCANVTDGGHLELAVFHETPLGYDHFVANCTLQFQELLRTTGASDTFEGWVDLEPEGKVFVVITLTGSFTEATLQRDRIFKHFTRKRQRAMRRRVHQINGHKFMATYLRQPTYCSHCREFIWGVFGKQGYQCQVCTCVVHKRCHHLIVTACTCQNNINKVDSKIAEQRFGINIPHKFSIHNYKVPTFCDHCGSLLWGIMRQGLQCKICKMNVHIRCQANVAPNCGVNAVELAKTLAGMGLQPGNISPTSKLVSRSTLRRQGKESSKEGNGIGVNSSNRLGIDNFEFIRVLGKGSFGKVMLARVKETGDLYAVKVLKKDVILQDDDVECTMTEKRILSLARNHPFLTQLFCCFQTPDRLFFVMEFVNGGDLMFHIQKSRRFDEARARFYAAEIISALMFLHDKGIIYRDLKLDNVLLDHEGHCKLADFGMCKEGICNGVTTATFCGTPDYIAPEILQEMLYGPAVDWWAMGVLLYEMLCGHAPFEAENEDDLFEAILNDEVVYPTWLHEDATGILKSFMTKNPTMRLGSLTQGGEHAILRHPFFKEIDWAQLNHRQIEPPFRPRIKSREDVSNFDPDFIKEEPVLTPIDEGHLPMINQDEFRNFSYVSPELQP
Chain of Protein kinase C delta type (Q05655 whole entry): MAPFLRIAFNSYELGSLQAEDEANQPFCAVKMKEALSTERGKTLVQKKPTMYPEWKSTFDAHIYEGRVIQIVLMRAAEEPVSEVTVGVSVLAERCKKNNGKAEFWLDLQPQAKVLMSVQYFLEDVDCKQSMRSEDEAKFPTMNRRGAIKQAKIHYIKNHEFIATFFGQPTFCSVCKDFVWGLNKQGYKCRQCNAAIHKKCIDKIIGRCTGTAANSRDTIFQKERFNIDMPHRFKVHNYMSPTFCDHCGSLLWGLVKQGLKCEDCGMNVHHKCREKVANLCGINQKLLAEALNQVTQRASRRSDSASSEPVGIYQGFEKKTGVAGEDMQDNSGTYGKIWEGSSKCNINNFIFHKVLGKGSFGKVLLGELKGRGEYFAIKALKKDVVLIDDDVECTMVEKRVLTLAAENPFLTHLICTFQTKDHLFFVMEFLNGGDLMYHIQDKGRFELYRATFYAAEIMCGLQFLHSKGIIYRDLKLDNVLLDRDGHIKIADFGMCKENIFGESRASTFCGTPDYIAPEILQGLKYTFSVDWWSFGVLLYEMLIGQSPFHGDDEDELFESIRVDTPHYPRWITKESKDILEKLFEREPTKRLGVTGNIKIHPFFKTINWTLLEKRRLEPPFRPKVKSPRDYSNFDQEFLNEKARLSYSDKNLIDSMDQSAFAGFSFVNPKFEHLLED
Chain of Protein kinase C theta type (Q04759 whole entry): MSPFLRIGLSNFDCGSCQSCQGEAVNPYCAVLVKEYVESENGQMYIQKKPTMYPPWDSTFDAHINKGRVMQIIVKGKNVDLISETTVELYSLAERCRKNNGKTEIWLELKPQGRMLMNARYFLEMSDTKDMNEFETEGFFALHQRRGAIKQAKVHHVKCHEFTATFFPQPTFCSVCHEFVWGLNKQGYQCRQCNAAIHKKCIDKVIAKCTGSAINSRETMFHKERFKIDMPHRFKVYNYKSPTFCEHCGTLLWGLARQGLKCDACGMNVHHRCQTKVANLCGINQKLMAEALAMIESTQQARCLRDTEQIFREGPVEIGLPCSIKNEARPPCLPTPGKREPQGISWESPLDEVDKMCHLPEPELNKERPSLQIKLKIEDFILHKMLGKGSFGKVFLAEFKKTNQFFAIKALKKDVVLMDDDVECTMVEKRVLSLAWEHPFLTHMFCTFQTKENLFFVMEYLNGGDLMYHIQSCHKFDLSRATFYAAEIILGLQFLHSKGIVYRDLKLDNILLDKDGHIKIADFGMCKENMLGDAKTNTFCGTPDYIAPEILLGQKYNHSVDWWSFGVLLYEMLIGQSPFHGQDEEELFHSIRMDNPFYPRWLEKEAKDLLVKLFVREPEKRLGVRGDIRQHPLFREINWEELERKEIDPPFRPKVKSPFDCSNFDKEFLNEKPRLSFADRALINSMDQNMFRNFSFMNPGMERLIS

As to `CN(C)CCOc1cccc(C2=C(c3c[nH]c4ccccc34)C(=O)NC2=O)c1`, the IC50 in series [1] was 15 nM; in series [2], 58 nM; in series [3] it was 47 nM; in [4], 29 nM; in [5], 47 nM; in series [6] it was 52 nM. Moreover, the IC50 in the series “cells” turned out to be 668 nM.

With `CN(C)CCCn1cc(C2=C(c3cccc4ccccc34)C(=O)NC2=O)c2ccccc21`, the IC50 was 98 nM in series [1]; 60 nM in series [2]; 207 nM in series [3]; above 315 nM in [4]; 349 nM in series [5]; 165 nM in series [6].

In the case of `CN1CCN(c2cc(C3=C(c4c[nH]c5ccccc45)C(=O)NC3=O)c3ccccc3c2)CC1`, the IC50 in [1] was 0.9 nM; in [2], 1.8 nM; in series [3], 7.3 nM; in [4] it was 19 nM; in [5] it was 25 nM; in [6], 4.8 nM. This compound gave a half-maximal inhibitory concentration (IC50) in “cells” of 50 nM. Besides, the AUC(0-inf) in [7] came to 4320 ng·h/mL; in series [13] it was 1990 ng·h/mL. Moreover, the half-life in series [8] was 4.5 h. This compound also had a clearance in series [9] of 19.3 mL/min/kg. In series [10], the Vd is 12 L/kg. Also, the Tmax in [11] came to 2 h. The compound also had a Cmax in [12] of 242 ng/mL. Also, the bioavailability in [14] is 12%.

Turning to `CN(C)CCOc1cc(C2=C(c3c[nH]c4ccccc34)C(=O)NC2=O)c2ccccc2c1`, the IC50 was determined as 2.2 nM in series [1]; 2.1 nM in [2]; 4.4 nM in series [3]; 5.5 nM in series [4]; 11 nM in series [5]; 3.3 nM in series [6]. The same compound gave a 50% inhibitory concentration (IC50) in the series “cells” of 69 nM. The AUC(0-inf) in [15] was 2690 ng·h/mL; in series [21] it was 154 ng·h/mL. Besides, in [16], the half-life is 20.6 h. For the same compound, the clearance in [17] amounted to 30.9 mL/min/kg. In series [18], the Vd was 48.2 L/kg. For the same compound, the Tmax in [19] is 0.5 h. This compound also showed a Cmax in series [20] of 16.2 ng/mL. In addition, the bioavailability in series [22] is 1%.

Take `CN(C)CCCn1cc(C2=C(c3n[nH]c4ccccc34)C(=O)NC2=O)c2ccccc21`: the IC50 in series [1], in [2], in [3], in series [4], in [5] and in [6] was above 315 nM in each case.

Take `CN(C)CCCn1cc(C2=C(c3csc4ccccc34)C(=O)NC2=O)c2ccccc21`: the IC50 in series [1] was 73 nM; in [2] it was 47 nM; in [3], 183 nM; in series [4] it was 285 nM; in [5] it was 293 nM; in series [6], 255 nM.

For the compound `CN(C)CCCn1cc(C2=C(c3c[nH]c4ccccc34)C(=O)NC2=O)c2ccccc21` [GF-109203], the IC50 in series [1] came out at 2.3 nM; in [2], 1.6 nM; in series [3] it was 8.7 nM; in series [4] it was 6.6 nM; in [5], 10 nM; in series [6] it was 6.7 nM.

As to `O=C1NC(=O)C(c2c[nH]c3ccccc23)=C1c1nc(N2CCOCC2)nc2ccccc12`, the half-inhibitory concentration (IC50) in [1] amounted to 1500 nM; in [2] it was 1270 nM; in [3], 794 nM; in [4] it was 1820 nM; in series [5], 2540 nM; in series [6], 1380 nM. Besides, the IC50 in the series “cells” was above 3700 nM.

For the compound `CN1CCN(c2cccc(C3=C(c4c[nH]c5ccccc45)C(=O)NC3=O)c2)CC1`, the IC50 came out at 7.1 nM in series [1]; 36 nM in [2]; 97 nM in series [3]; 59 nM in [4]; 36 nM in [5]; 76 nM in series [6]. For the same compound, the IC50 in the series “cells” amounted to 277 nM. The compound further displayed a pKa in series [23] of 7.5.
